In ChEMBL document CHEMBL3593239, “PABA/NO lead optimization: Improved targeting of cytotoxicity to glutathione S-transferase P1-overexpressing cancer cells” (Bioorg Med Chem, 2015) one finds Drug metabolism data, which are given here for eight compounds.

Each structure is given as a SMILES string.

Data set [1] addresses T1, Glutathione S-transferase A1 (Homo sapiens, UniProt P08263).
T1 sequence (P08263 whole entry): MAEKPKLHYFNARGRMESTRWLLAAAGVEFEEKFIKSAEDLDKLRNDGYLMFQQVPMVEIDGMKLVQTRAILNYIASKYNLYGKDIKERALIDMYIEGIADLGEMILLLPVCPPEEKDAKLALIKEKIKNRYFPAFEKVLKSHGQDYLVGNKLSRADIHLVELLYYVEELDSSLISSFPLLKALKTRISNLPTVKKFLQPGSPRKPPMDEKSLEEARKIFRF
Briefly: Drug level in phosphate buffer assessed as GSTA1 (unknown origin)-mediated compound formation from nitric oxide release pathway treated with (Z)-1-(4-cyano-5-(4-(methylamino)benzoyloxy)-2-nitrophenoxy)-3,3-dimethyltriaz-1-ene 2-oxide at 1 uM at pH 7.4 at 37 degC after 30 mins by LC-MS/MS analysis in presence of GSH. It is filed as ADME. To be noted: pH 7.4, 0.5 h. The essentials: (§1)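 Products analysed by LC–MS. The ratio is the NO-release-pathway product over the NO-retained-pathway phenolic product.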

Data set [2] is described as follows: Drug level in phosphate buffer treated with (Z)-1-(4-cyano-5-(4-(methylamino)benzoyloxy)-2-nitrophenoxy)-3,3-dimethyltriaz-1-ene 2-oxide at 1 uM at pH 7.4 at 37 degC measured for 30 mins by LC-MS/MS analysis in presence of GSH. The following applies: pH 7.4, 0.5 h. It is filed as physicochemical.
Data set [3] can be described thus: Drug level in phosphate buffer treated with (Z)-3,3-dimethyl-1-(5-(4-(methylamino)benzoyloxy)-2,4-dinitrophenoxy)triaz-1-ene 2-oxide at 1 uM at pH 7.4 at 37 degC after 1 to 30 mins by LC/MS-MS analysis. The class given is physicochemical. The following applies: pH 7.4, 1 µM.
Data set [4] can be described thus: Drug level in phosphate buffer treated with (Z)-3,3-dimethyl-1-(5-(4-(methylamino)benzoyloxy)-2,4-dinitrophenoxy)triaz-1-ene 2-oxide at 1 uM at pH 7.4 at 37 degC by HPLC trapping method in presence of GSH. The class given is physicochemical. The following applies: pH 7.4, 1 µM.
Data set [5] addresses T1, Glutathione S-transferase A1. Briefly: Drug level in phosphate buffer assessed as GSTA1 (unknown origin)-mediated compound formation from nitric oxide retained pathway treated with (Z)-3,3-dimethyl-1-(5-(4-(methylamino)benzoyloxy)-2,4-dinitrophenoxy)triaz-1-ene 2-oxide at 1 uM at pH 7.4 at 37 degC after 30 mins by LC-MS/MS analysis in presence of GSH. The class given is ADME. To be noted: pH 7.4, 0.5 h. A digest of the protocol: as §1

The nature of data set [6]: Drug level in phosphate buffer treated with (Z)-3,3-dimethyl-1-(5-(4-(methylamino)benzoyloxy)-2,4-dinitrophenoxy)triaz-1-ene 2-oxide at 1 uM at pH 7.4 at 37 degC by HPLC trapping method. It is filed as physicochemical. To be noted: pH 7.4, 1 µM.
The target in data set [7] is Glutathione S-transferase P (Homo sapiens, UniProt P09211). Briefly: Drug level in phosphate buffer assessed as GSTP1 (unknown origin)-mediated compound formation treated with (Z)-1-(4-cyano-5-(4-(methylamino)benzoyloxy)-2-nitrophenoxy)-3,3-dimethyltriaz-1-ene 2-oxide at 1 uM at pH 7.4 at 37 degC after 1 to 30 mins by LC-MS/MS analysis in presence of GSH. The class given is ADME. The following applies: pH 7.4, 1 µM. A digest of the protocol: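 Test compound at 1 µM reacted with 4 mM GSH containing 4 nM GSTP1 in 0.1 M phosphate, pH 7.4, at 37 °C. Products identified by LC–MS traces taken at 60 s and 30 min.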
Chain of Glutathione S-transferase P (P09211 whole entry): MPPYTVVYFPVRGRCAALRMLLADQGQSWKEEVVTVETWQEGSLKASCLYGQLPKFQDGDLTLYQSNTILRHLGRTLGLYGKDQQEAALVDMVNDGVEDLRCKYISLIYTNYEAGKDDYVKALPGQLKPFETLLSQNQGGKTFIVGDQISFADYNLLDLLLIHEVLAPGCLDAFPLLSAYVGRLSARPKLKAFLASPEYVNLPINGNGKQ

Data set [8] can be described thus: Drug level in phosphate buffer treated with (Z)-1-(2-cyano-5-(4-(methylamino)benzoyloxy)-4-nitrophenoxy)-3,3-dimethyltriaz-1-ene 2-oxide at 1 uM at pH 7.4 at 37 degC after 30 secs by LC-MS analysis in presence of GSH. The class given is physicochemical. To be noted: pH 7.4, 0.5 min.
For data set [9], the target named is T1, Glutathione S-transferase A1. Briefly: Drug level in phosphate buffer assessed as GSTA1 (unknown origin)-mediated compound formation from nitric oxide retained pathway treated with (Z)-1-(2-cyano-5-(4-(methylamino)benzoyloxy)-4-nitrophenoxy)-3,3-dimethyltriaz-1-ene 2-oxide at 1 uM at pH 7.4 at 37 degC after 30 mins by LC-MS/MS analysis in presence of GSH. The class given is ADME. The following applies: pH 7.4, 0.5 h. The essentials:
as §1

Data set [10] is described as follows: Drug level in phosphate buffer treated with (Z)-1-(4-cyano-5-(4-(methylamino)benzoyloxy)-2-nitrophenoxy)-3,3-dimethyltriaz-1-ene 2-oxide at 1 uM at pH 7.4 at 37 degC after 30 secs by LC-MS analysis in presence of GSH. The class given is physicochemical. The following applies: pH 7.4, 0.5 min.
The target in data set [11] is T1, Glutathione S-transferase A1. The experiment in a line: Drug level in phosphate buffer assessed as GSTA1 (unknown origin)-mediated compound formation from nitric oxide retained pathway treated with (Z)-1-(4-cyano-5-(4-(methylamino)benzoyloxy)-2-nitrophenoxy)-3,3-dimethyltriaz-1-ene 2-oxide at 1 uM at pH 7.4 at 37 degC after 30 mins by LC-MS/MS analysis in presence of GSH. The class given is ADME. The following applies: pH 7.4, 0.5 h. A digest of the protocol:
as §1

Data set [12] has the same target. Briefly: Drug level in phosphate buffer assessed as GSTA1 (unknown origin)-mediated compound formation from nitric oxide release pathway treated with (Z)-3,3-dimethyl-1-(5-(4-(methylamino)benzoyloxy)-2,4-dinitrophenoxy)triaz-1-ene 2-oxide at 1 uM at pH 7.4 at 37 degC after 30 mins by LC-MS/MS analysis in presence of GSH. It is filed as ADME. To be noted: pH 7.4, 0.5 h. The essentials:
as §1

For `N#Cc1cc([N+](=O)[O-])c(SC[C@H](NC(=O)CC[C@H](N)C(=O)O)C(=O)NCC(=O)O)cc1O`, the Drug metabolism entry in data set [1] and in data set [2] was “metabolite_detected” throughout.

For the compound `N[C@@H](CCC(=O)N[C@@H](CSc1cc(SC[C@H](NC(=O)CC[C@H](N)C(=O)O)C(=O)NCC(=O)O)c([N+](=O)[O-])cc1[N+](=O)[O-])C(=O)NCC(=O)O)C(=O)O`, the Drug metabolism result in data set [3] is “metabolite_detected”.

`CNc1ccc(C(=O)Oc2cc(SC[C@H](NC(=O)CC[C@H](N)C(=O)O)C(=O)NCC(=O)O)c([N+](=O)[O-])cc2[N+](=O)[O-])cc1`: the Drug metabolism result in [3] and in [4] was “metabolite_detected” in each case.

Consider `CN(C)/[N+]([O-])=N\Oc1cc(O)c([N+](=O)[O-])cc1[N+](=O)[O-]`, for which the Drug metabolism result in data set [5], in data set [6], in data set [3] and in data set [4] was “metabolite_detected” throughout.

Take `CNc1ccc(C(=O)Oc2cc(SC[C@H](NC(=O)CC[C@H](N)C(=O)O)C(=O)NCC(=O)O)c([N+](=O)[O-])cc2C#N)cc1`: the Drug metabolism result in data set [7] was “metabolite_detected”.

As to `CN(C)/[N+]([O-])=N/Oc1cc(O)c([N+](=O)[O-])cc1C#N`, the Drug metabolism entry in data set [8] and in data set [9] was “metabolite_detected” each time.

For `CN(C)/[N+]([O-])=N/Oc1cc(O)c(C#N)cc1[N+](=O)[O-]`, the Drug metabolism entry in data set [10] and in data set [11] was “metabolite_detected” each time.

As to `N[C@@H](CCC(=O)N[C@@H](CSc1cc(O)c([N+](=O)[O-])cc1[N+](=O)[O-])C(=O)NCC(=O)O)C(=O)O`, the Drug metabolism result in data set [12] and in [3] was “metabolite_detected” in each case.
